Calls of active or inactive are those of the source. The calls are words filed in the database; no cut-off is given here.
Tested on: MCF7
Test: Cytotoxicity against human ER positive MCF7 cells assessed as cell viability at 1 uM after 72 hrs by MTT assay
Type: functional, cell-based
Method in brief: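 Lines kept in DMEM with 10% fetal bovine serum and 1% penicillin/streptomycin at 37 °C, 5% CO2. Compound applied at 1 µM for 72 h, then standard MTT reduction read-out. Viability given as mean percentage of formazan formed by treated cells relative to mock-treated cells (0.1% DMSO). Run in quadruplicate, standard error, Student's t-test.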

Compound | Activity
COc1cc(-c2ccc[nH]2)[nH]c1/C=C1\N=C(C)C(C(=O)CCCCC(=O)Oc2ccc3c(c2)CC[C@@H]2[C@@H]3CC[C@]3(C)C(=O)CC[C@@H]23)=C1C | inactive
COc1cc(-c2ccc[nH]2)[nH]c1/C=C1\N=C(C)C(C(=O)CCCCCCCCC(=O)Oc2ccc3c(c2)CC[C@@H]2[C@@H]3CC[C@]3(C)C(=O)CC[C@@H]23)=C1C | inactive

From ChEMBL document CHEMBL2417509, “Synthesis and biological evaluation of prodigiosene conjugates of porphyrin, estrone and 4-hydroxytamoxifen” (2013)
